Out of some 24,000 compounds screened, fewer than 10 were called active. Rule as the data show it: active = caspase activation above about 5.9%; inconclusive = no clear call, values can overlap the other calls; inactive = below about 2.2%. A selection follows.
Experiment: A1 inhibitors via caspase activation, primary screen, cell-based, luminescence, HTS, two replicates (AID 2465)
Conditions: MEF A1-2A-BIM cells, caspase-Glo luminescence, 3 h; stronger effect = higher value; percent of clofoctol response, DMSO zero; concentration not given here
Procedure, shortened: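 Evaluation: Caspase-3/7 activity from luminescence increase | Assay system: A1-2A-BIM mouse embryonic fibroblasts | Quantity: 2500 MEF cells/well | Medium: RPMI-1640 plus 10% FBS | Detection: Caspase-Glo 3/7 luminescence, 1 h at room temperature | Dosing: 50 nL compound per well, pinned | Timing: Cells settled overnight, compound exposure 3 h at 37 °C, 5% CO2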

Caspase activation, inactive:
Cc1ccc(S(=O)(=O)N(C)C[C@@H]2Oc3ccc(NC(=O)Cc4cn(C)c5ccccc45)cc3C(=O)N([C@@H](C)CO)C[C@@H]2C)cc1 0.187%, Cc1noc(C)c1S(=O)(=O)Nc1ccc2c(c1)CC(=O)N([C@@H](C)CO)C[C@H](C)[C@H](CN(C)C(=O)Nc1cccc3ccccc13)O2 0.254%, O=C(CCCCCCC(=O)Nc1ccccc1O)N/N=C/c1ccc(CO)o1 -0.255%, COC(=O)CCCCCCC(=O)N/N=C/c1ccc2ccccc2c1O -1.41%, COc1ccc(NC(=O)N(C)C[C@H]2OCCCC[C@@H](C)Oc3ccc(NC(=O)NC4CCCCC4)cc3C(=O)N([C@@H](C)CO)C[C@H]2C)cc1 0.476%, C[C@@H]1CN([C@@H](C)CO)C(=O)c2cc(NS(=O)(=O)c3cn(C)cn3)ccc2O[C@@H]1CN(C)Cc1ccc(C(=O)Nc2ccccc2N)cc1 0.311%, C[C@H]1CN([C@@H](C)CO)C(=O)c2cc(NC(=O)C3CCCCC3)ccc2O[C@H]1CN(C)C(=O)Nc1ccccc1 0.892%, C[C@@H]1CCCCO[C@@H](CN(C)Cc2ccc(C(=O)O)cc2)[C@@H](C)CN([C@@H](C)CO)C(=O)c2cc(NC(=O)Nc3ccc(C(F)(F)F)cc3)ccc2O1 0.286%, COc1ccc(NC(=O)Nc2ccc3c(c2)C(=O)N([C@@H](C)CO)C[C@@H](C)[C@@H](CN(C)Cc2ccncc2)OCCCC[C@@H](C)O3)cc1 -1.58%, C[C@@H]1CN([C@H](C)CO)C(=O)Cc2cc(NC(=O)CCC(F)(F)F)ccc2O[C@@H]1CN(C)Cc1ccncc1 0.918%, COc1ccc(NC(=O)N(C)C[C@H]2OCCCC[C@@H](C)Oc3ccc(NC(=O)c4ccncc4)cc3C(=O)N([C@@H](C)CO)C[C@H]2C)cc1 -1.47%, COc1ccc(C(=O)Nc2cccc(-n3cc(C(=O)NO)nn3)c2)cc1 -0.373%, COc1ccc(S(=O)(=O)Nc2ccc3c(c2)C(=O)N([C@@H](C)CO)C[C@H](C)[C@H](CN(C)S(=O)(=O)c2ccc(F)cc2)OCCCC[C@@H](C)O3)cc1 0.149%, C[C@H]1CN([C@@H](C)CO)C(=O)CCCn2cc(nn2)CO[C@@H]1CN(C)S(=O)(=O)c1cccc(C#N)c1 0.238%, Cc1noc(C)c1S(=O)(=O)N(C)C[C@@H]1Oc2ccc(NC(=O)Cn3cnnn3)cc2CC(=O)N([C@@H](C)CO)C[C@H]1C -0.944%, C[C@@H]1CN([C@@H](C)CO)C(=O)Cc2cc(NC(=O)CCCCCC(=O)Nc3ccccc3N)ccc2O[C@@H]1CN(C)C(=O)NC1CCCCC1 0.875%, C[C@H]1CN([C@@H](C)CO)C(=O)Cc2cc(NS(=O)(=O)c3ccccc3)ccc2O[C@H]1CN(C)Cc1ccc(C(=O)Nc2ccccc2N)cc1 0.839%, COc1ccc(CN(C)C[C@H]2OCCCC[C@H](C)Oc3ccc(NC(=O)NC4CCCCC4)cc3C(=O)N([C@@H](C)CO)C[C@@H]2C)cc1 2.09%, CN(C)c1ccc(/C=N/NC(=O)c2cccc(C(=O)NO)c2)cc1 -7.51%, C[C@@H]1CN([C@@H](C)CO)C(=O)c2cc(NC(=O)Nc3ccc4c(c3)OCO4)ccc2O[C@@H](C)CCCCO[C@@H]1CN(C)S(=O)(=O)c1cccs1 0.598%, COc1ccc(CN(C)C[C@H]2OCCCC[C@H](C)Oc3ccc(NC(=O)c4ccccc4)cc3C(=O)N([C@@H](C)CO)C[C@@H]2C)cc1 2.67%, O=C(NO)c1cccc(C(=O)N/N=C/c2cc(Br)c(O)c(Br)c2)c1 0.169%, CC(C)NC(=O)N(C)C[C@H]1Oc2ccc(NC(=O)CCCCCC(=O)Nc3ccccc3N)cc2CC(=O)N([C@@H](C)CO)C[C@H]1C 0.899%, Cc1noc(C)c1S(=O)(=O)N(C)C[C@H]1OCc2cn(nn2)CCCC(=O)N([C@H](C)CO)C[C@H]1C -0.756%, C[C@H]1CCCCO[C@@H](CN(C)C(=O)Nc2ccccc2)[C@@H](C)CN([C@@H](C)CO)C(=O)c2cc(NC(=O)Nc3ccc(F)cc3)ccc2O1 -0.917%, Cc1ccc(S(=O)(=O)Nc2ccc3c(c2)C(=O)N([C@H](C)CO)C[C@H](C)[C@@H](CN(C)Cc2ccccc2)OCCCC[C@H](C)O3)cc1 -0.556%, C[C@H](CO)N1C[C@H](C)[C@@H](CN(C)Cc2ccc(C(=O)O)cc2)Oc2ccc(NS(=O)(=O)c3cn(C)cn3)cc2CC1=O -0.273%, C[C@@H]1CCCCO[C@@H](CN(C)C(=O)Nc2cccc3ccccc23)[C@H](C)CN([C@H](C)CO)C(=O)c2cc(NS(C)(=O)=O)ccc2O1 -0.00967%, Cc1noc(C)c1NC(=O)Nc1ccc2c(c1)C(=O)N([C@H](C)CO)C[C@@H](C)[C@@H](CN(C)Cc1ccncc1)OCCCC[C@H](C)O2 -0.749%, C[C@@H]1CN([C@@H](C)CO)C(=O)c2cc(NC(=O)Cc3ccccc3)ccc2O[C@@H]1CN(C)CC1CCCCC1 0.64%, Cc1noc(C)c1NC(=O)Nc1ccc2c(c1)C(=O)N([C@@H](C)CO)C[C@@H](C)[C@H](CN(C)C(=O)NC(C)C)O2 0.213%, C[C@@H]1CN([C@H](C)CO)C(=O)c2cc(NC(=O)CCCCCC(=O)Nc3ccccc3N)ccc2O[C@H]1CN(C)Cc1ccncc1 0.61%, C[C@@H]1CCCCO[C@H](CN(C)CC2CC2)[C@@H](C)CN([C@H](C)CO)C(=O)c2cc(NC(=O)Nc3ccc(F)cc3)ccc2O1 -0.194%, COc1ccc(S(=O)(=O)N(C)C[C@@H]2Oc3c(NC(=O)NC(C)C)cccc3C(=O)N([C@@H](C)CO)C[C@@H]2C)cc1 -0.3%, O=C(CCCCC(=O)N/N=C/c1ccc(-n2ccnc2)cc1)NO 1.09%, C[C@H](CO)N1C[C@H](C)[C@H](CN(C)C(=O)c2ccccc2)OCCCC[C@H](C)Oc2ccc(N(C)C)cc2C1=O -1.45%, CC(C)NC(=O)Nc1ccc2c(c1)C(=O)N([C@H](C)CO)C[C@H](C)[C@@H](CN(C)S(=O)(=O)c1ccc(F)cc1)OCCCC[C@H](C)O2 1.08%, COc1ccc(S(=O)(=O)N(C)C[C@@H]2OCCCC[C@@H](C)Oc3ccc(NC(=O)c4ccccc4)cc3C(=O)N([C@@H](C)CO)C[C@H]2C)cc1 1.47%, C[C@@H]1CCCCO[C@H](CN(C)C(=O)Nc2ccc(C(F)(F)F)cc2)[C@@H](C)CN([C@@H](C)CO)C(=O)c2cc(NS(=O)(=O)c3cccs3)ccc2O1 -0.547%, CCOc1cccc(/C=N/NC(=O)CCCCCC(=O)Nc2ccccc2O)c1OCC -0.952%, C[C@@H]1CN([C@@H](C)CO)C(=O)c2cc(NC(=O)Nc3ccc(C(F)(F)F)cc3)ccc2O[C@@H](C)CCCCO[C@H]1CN(C)C(=O)CCCN(C)C 0.263%, Cc1noc(C)c1NC(=O)N(C)C[C@@H]1Oc2ccc(NS(=O)(=O)c3ccc(F)cc3)cc2CC(=O)N([C@@H](C)CO)C[C@H]1C -0.135%, COc1ccc(S(=O)(=O)Nc2ccc3c(c2)CC(=O)N([C@H](C)CO)C[C@H](C)[C@@H](CN(C)C(=O)NC(C)C)O3)cc1 0.0847%, C[C@H](CO)N1C[C@H](C)[C@@H](CN(C)S(C)(=O)=O)OCCCC[C@H](C)Oc2ccc(NC(=O)Nc3ccc(C(F)(F)F)cc3)cc2C1=O -0.463%, C[C@H]1CCCCO[C@H](CN(C)S(C)(=O)=O)[C@@H](C)CN([C@@H](C)CO)C(=O)c2cc(NC(=O)C3CCCCC3)ccc2O1 -0.127%, C[C@@H]1CN([C@@H](C)CO)C(=O)c2cc(NC(=O)NC3CCCCC3)ccc2O[C@@H](C)CCCCO[C@H]1CN(C)Cc1ccccc1 1.95%, C[C@@H]1CCCCO[C@@H](CN(C)C(=O)Nc2cccc3ccccc23)[C@H](C)CN([C@H](C)CO)C(=O)c2cc(NC(=O)NC3CCCCC3)ccc2O1 -0.528%, COc1ccc(NC(=O)N(C)C[C@H]2OCCCC[C@H](C)Oc3ccc(NC(=O)c4ccncc4)cc3C(=O)N([C@H](C)CO)C[C@@H]2C)cc1 -1.84%, COc1ccc(S(=O)(=O)Nc2cccc3c2O[C@@H](CN(C)C(=O)NC(C)C)[C@H](C)CN([C@@H](C)CO)C3=O)cc1 0.104%, COc1ccc(CN(C)C[C@H]2Oc3ccc(NS(=O)(=O)c4c(C)noc4C)cc3CC(=O)N([C@H](C)CO)C[C@H]2C)cc1 -1.02%, C[C@H]1CCCCO[C@H](CN(C)C(=O)Nc2ccccc2)[C@@H](C)CN([C@@H](C)CO)C(=O)c2cc(NC(=O)c3ccncc3)ccc2O1 0.525%, Cc1ccc(S(=O)(=O)Nc2ccc3c(c2)C(=O)N([C@@H](C)CO)C[C@H](C)[C@@H](CN(C)C(=O)Cc2ccccc2)OCCCC[C@H](C)O3)cc1 -0.949%, C[C@@H]1CN([C@H](C)CO)C(=O)c2cccc(NC(=O)Nc3ccccc3)c2O[C@H]1CN(C)S(C)(=O)=O -0.29%, Cc1ccccc1CN(C)C[C@H]1OCc2cn(nn2)CCCC(=O)N([C@@H](C)CO)C[C@H]1C -0.00464%, C[C@H](CO)N1C[C@H](C)[C@@H](CN(C)S(=O)(=O)c2cccs2)OCCCC[C@H](C)Oc2ccc(NS(=O)(=O)c3ccccc3)cc2C1=O 0.384%
